Article PMC3207488 (Bioorganic & medicinal chemistry, 2011)
pIC50: −log10 of the molar value. Where two headings read alike, the source gives them in different places.

Key:
aromatase (CYP19) = target: T1, aromatase (CYP19) (Homo sapiens, UniProt P11511); assay: Aromatase assay; assay type: biochemical; conditions: for inhibition at 50 µM: read-out: Aromatase % inhib., 50 μM; for inhibition at 50 µM / Aromatase % inhib.: vs vehicle-treated controls; for Aromatase % inhib.: 50 μM
T1 sequence (P11511 1-503): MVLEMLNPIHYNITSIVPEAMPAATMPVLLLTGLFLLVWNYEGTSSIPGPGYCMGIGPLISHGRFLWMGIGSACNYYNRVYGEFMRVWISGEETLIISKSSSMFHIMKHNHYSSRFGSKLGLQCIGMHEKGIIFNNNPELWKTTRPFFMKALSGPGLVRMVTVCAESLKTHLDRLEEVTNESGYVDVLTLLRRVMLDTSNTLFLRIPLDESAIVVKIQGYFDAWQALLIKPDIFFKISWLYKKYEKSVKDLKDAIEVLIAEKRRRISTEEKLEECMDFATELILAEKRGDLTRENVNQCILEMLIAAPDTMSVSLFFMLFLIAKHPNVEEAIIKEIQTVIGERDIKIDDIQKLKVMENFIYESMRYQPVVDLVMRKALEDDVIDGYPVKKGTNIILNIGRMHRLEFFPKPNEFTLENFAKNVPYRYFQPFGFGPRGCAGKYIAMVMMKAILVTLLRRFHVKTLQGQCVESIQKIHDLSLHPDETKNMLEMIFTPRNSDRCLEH

MCF7 breast cancer cells = assay: SRB assay: MCF7 cell proliferation; assay type: cell-based; conditions: for viability at 50 µM: Homo sapiens, MCF7, 72 h, read-out: SRB assay % surv.; for SRB assay % surv.: MCF7 cells, 72 h
In short: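 MCF7 cells (1 × 10^4 per well) plated with test compound, 72 h at 37°C, 5% CO2. Fixed in 10% TCA for 30 min, stained with 0.4% SRB in 1% acetic acid for 30 min, then washed with 1% acetic acid. Bound dye dissolved in 10 mM Tris (pH 10.0) and A515 read. Survival given as % of vehicle-treated controls.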

[1] = system: Human embryonic kidney cells 293; assay: Cell survival in the NFκB assay; assay type: cell-based; conditions: for viability at 50 µM: Homo sapiens, HEK293, 6 h, read-out: NFκB % surv.; for NFκB % surv.: 50 μM, 293 cells
RAW 264.7 cells = assay: Cell survival in the nitrite assay; assay type: cell-based, murine; conditions: for viability at 50 µM: Mus musculus, RAW264.7, 20 h, read-out: Nitrite assay % surv.; for Nitrite assay % surv.: 50 μM, RAW 264.7 cells
In short: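 RAW 264.7 cells held 24 h at 37°C, 5% CO2, then given serially diluted test compound for 15 min. LPS (1 μg/mL) or no LPS added for a further 20 h. Viability assessed by SRB protein staining under the same conditions as the nitrite assay, as % survival versus vehicle-treated controls.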

[2] = system: Hepa 1c1c7 murine hepatoma cells; assay: Cell survival in the QR1 assay; assay type: cell-based; conditions: for viability at 50 µM: Mus musculus, Hepa-1c1c7, read-out: QR1 % surv.; for QR1 % surv.: 50 μM, cell survival in comparison with vehicle-treated controls
[3] = system: TNF-α-induced NFκB activity; assay: NFκB luciferase assay; assay type: cell-based, human; conditions: for inhibition at 50 µM: HEK293, read-out: NFκB % inhib.; for NFκB % inhib.: 50 μM
In short: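 HEK293 line carrying a chromosomally integrated luciferase reporter driven by the NFκB response element. Cells incubated 6 h with TNFα plus test compound, then luciferase activity read. Inhibition expressed as % relative to TNFα-treated control. IC50 from dose-response of five serial dilutions, mean of two experiments.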

[4] = system: quinone reductase 1 (QR1); assay: QR1 induction in cell culture; assay type: cell-based, murine; conditions: 50 μM; Hepa 1c1c7 cells
In short: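 Hepa 1c1c7 murine hepatoma cells. QR1 measured by NADPH-dependent, menadiol-mediated reduction of MTT to blue formazan, with protein determined by crystal violet staining of identical plates. Specific activity given as nmol formazan/mg protein/min. IR is the ratio of treated to DMSO-control specific activity. CD (concentration doubling activity) derived by dose-response for IR >2.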

[5] = system: various human cancer cell lines; conditions: natural callophycin A; cited from earlier work
[6] = system: nitric oxide (NO) production in LPS-stimulated RAW 264.7 murine macrophage cells; assay: Nitrite assay: NO production in LPS-stimulated RAW 264.7 cells; assay type: cell-based

C=CCOC(=O)N1Cc2[nH]c3ccccc3c2C[C@H]1C(=O)OC [Compound 3a, (S)-2-Allyl 3-methyl 3,4-dihydro-1H-pyrido[3,4-b]indole-2,3(9H)-dicarboxylate]
inhibition at 50 µM (aromatase (CYP19)): > 50%

CC(C)COC(=O)N1Cc2[nH]c3ccccc3c2C[C@H]1C(=O)O [Compound 7b, (S)-2-(Isobutoxycarbonyl)-2,3,4,9-tetrahydro-1H-pyrido[3,4-b]indole-3-carboxylic acid]
viability at 50 µM (MCF7 breast cancer cells): 105% | viability at 50 µM [1]: 138% | viability at 50 µM (RAW 264.7 cells): 137% | viability at 50 µM [2]: 94.2% | inhibition at 50 µM ([3]; Homo sapiens): 42.6% | QR1 IR (induction ratio) [4]: 1.8 | pIC50 (aromatase (CYP19)): 4.14 | inhibition at 50 µM (aromatase (CYP19)): 40%

O=C(O)C1Cc2c([nH]c3ccccc23)CN1Cc1ccc(O)cc1 (stereo not shown) [callophycin A, Callophycin A]
inhibition of MCF7 cell proliferation (in words) (MCF7 breast cancer cells; 50 μM): didn’t show the inhibitory activity | antiproliferative effects [5]: low micromolar concentrations

COC(=O)[C@@H]1Cc2c([nH]c3ccccc23)CN1C(=O)OCC(C)C [Compound 3b, (S)-2-Isobutyl 3-methyl 3,4-dihydro-1H-pyrido[3,4-b]indole-2,3(9H)-dicarboxylate]
viability at 50 µM (MCF7 breast cancer cells): 76.7% | viability at 50 µM [1]: 95.6% | viability at 50 µM (RAW 264.7 cells): 105% | viability at 50 µM [2]: 88.3% | inhibition at 50 µM ([3]; Homo sapiens): 59.8% | pIC50 ([3]; Homo sapiens, HEK293, read-out: NFκB IC50): 4.79 | QR1 IR (induction ratio) [4]: 1.7 | pIC50 (aromatase (CYP19)): 4.19 | inhibition at 50 µM (aromatase (CYP19)): 41.5%

COC(=O)[C@@H]1Cc2c([nH]c3ccccc23)CN1C(=O)NC(C)C [Compound 6b, (S)-Methyl 2-(isopropylcarbamoyl)-2,3,4,9-tetrahydro-1H-pyrido[3,4-b]indole-3-carboxylate]
inhibition at 50 µM (aromatase (CYP19)): > 50%

(R)-2-(Isobutoxycarbonyl)-2,3,4,9-tetrahydro-1H-pyrido[3,4-b]indole-3-carboxylic acid [Compound 7d]
SRB assay % surv. (MCF7 breast cancer cells; 50 μM): 97.4% | Nitrite assay % inhib. ([6]; 50 μM): 1.5% | NFκB % surv. [1]: 264.3% | Nitrite assay % surv. (RAW 264.7 cells): 134.4% | QR1 % surv. [2]: 87.5% | NFκB % inhib. ([3]; TNFα-treated 293 cells): 46.1% | QR1 IR (induction ratio) [4]: 1.5 | Aromatase % inhib. (aromatase (CYP19)): 36.3%

O=C(O)[C@@H]1Cc2c([nH]c3ccccc23)CN1Cc1ccc(O)cc1 [Compound 12a, (S)-Callophycin A]
inhibition at 50 µM (aromatase (CYP19)): > 50%

O=C(O)[C@H]1Cc2c([nH]c3ccccc23)CN1 [Compound 1b, 1,2,3,4-tetrahydro-β-carboline-3-carboxylic acid]
inhibition at 50 µM ([3]; Homo sapiens): -72.5%

(R)-2-Isobutyl 3-methyl 3,4-dihydro-1H-pyrido[3,4-b]indole-2,3(9H)-dicarboxylate [Compound 3d]
SRB assay % surv. (MCF7 breast cancer cells; 50 μM): 72.0% | pIC50 ([6]; read-out: Nitrite assay IC50): 5.55 | NFκB % surv. [1]: 112.3% | Nitrite assay % surv. (RAW 264.7 cells): 92.6% | QR1 % surv. [2]: 78.8% | NFκB % inhib. ([3]; TNFα-treated 293 cells): 91.6% | pIC50 ([3]; read-out: NFκB IC50, TNFα-treated 293 cells): 5.32 | QR1 IR (induction ratio) [4]: 1.1 | Aromatase % inhib. (aromatase (CYP19)): 31.7%
